Screening results: PubChem, several laboratories
SKN-1 block: suppressors of acrylamide-induced Pgst-4::GFP reporter in worms, primary screen, SKN-1 inhibitor project, whole organism, uHTS, GFP/RFP fluorescence ratio, strain VP596; C. elegans VP596 Pgst-4::GFP/RFP ratio, 24 h; inhibition, % at 21.8 µM; actives 0.49% (n = 360,000); AID 624304, 2012;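 active means interference check ratio from 0.5 to 1.5 plus GFP to RFP signal ratio inhibition reaching or exceeding a fixed threshold, cut at about 30% in these data, passing the limit was not always enough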
PREPL inh: PREPL enzyme inhibitors, primary screen, biochemical, fluorescence polarization; recombinant PREPL, fluorescence polarization activity-based probe; inhibition, % at 5.96 µM; actives 0.68% (n = 320,000); AID 2751, 2010; in the data active means inhibition above about 43%
Target sequence (Q4J6C6 whole entry, looked up): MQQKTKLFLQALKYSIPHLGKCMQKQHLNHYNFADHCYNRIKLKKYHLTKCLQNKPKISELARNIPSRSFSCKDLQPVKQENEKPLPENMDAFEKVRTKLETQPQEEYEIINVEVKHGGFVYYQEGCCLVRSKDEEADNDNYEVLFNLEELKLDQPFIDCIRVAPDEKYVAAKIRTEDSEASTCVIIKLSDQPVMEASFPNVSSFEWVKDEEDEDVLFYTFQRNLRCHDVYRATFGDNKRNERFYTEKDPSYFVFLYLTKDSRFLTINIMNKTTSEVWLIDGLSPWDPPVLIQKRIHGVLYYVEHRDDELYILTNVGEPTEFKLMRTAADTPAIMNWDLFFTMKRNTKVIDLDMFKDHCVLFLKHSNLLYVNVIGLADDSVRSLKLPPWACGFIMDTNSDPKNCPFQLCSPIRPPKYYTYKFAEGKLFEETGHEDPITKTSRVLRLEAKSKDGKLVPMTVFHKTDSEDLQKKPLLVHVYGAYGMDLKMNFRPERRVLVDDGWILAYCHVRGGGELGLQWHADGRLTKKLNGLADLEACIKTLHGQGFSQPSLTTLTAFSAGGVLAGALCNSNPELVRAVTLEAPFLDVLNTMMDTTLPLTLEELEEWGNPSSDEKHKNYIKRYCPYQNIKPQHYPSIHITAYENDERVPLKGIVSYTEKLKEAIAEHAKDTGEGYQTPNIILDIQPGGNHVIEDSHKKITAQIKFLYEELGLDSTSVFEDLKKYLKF
eLon inh: inhibitors of E. coli Lon protease, primary screen, biochemical, fluorescence polarization; actives 0.42% (n = 360,000); P0A9M0; purified E. coli Lon protease; inhibition, % at 7.94 µM; in the data active means inhibition above about 13%, passing the limit was not always enough
MT1-MMP act inh: blockers of MT1-MMP proenzyme processing, primary screen, HT1080 RFP-PRO-GFP cells, GFP/RFP fluorescence | Matrix metalloproteinase-14 (Homo sapiens), P50281 | GFP/RFP ratio fluorescence, overnight; percent of plate control window, DMSO zero | GFP/RFP ratio change, % at 20 µM | actives 0.061% (n = 360,000);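 active means GFP/RFP ratio change of at least 30% with cell ATP level not reduced by more than half and red fluorescence within 50% of control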
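Read-out: GFP/RFP fluorescence ratio; Test system: RFP-PRO-GFP reporter HT1080 cells; Compound dosing: single-point 20 µM compound, 1% DMSO; Times: overnight compound exposure at 37 °C.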
iPSC survival up: enhancers of single-cell hiPSC survival, primary screen, ATPlite luminescence | AID 602274, 2012 | actives 0.044% (n = 360,000) | survival enhancement, % at 20 µM | 100% = ROCK inhibitor wells, 0% = DMSO; in the data active means survival enhancement above about 18%;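 further: cells exposed to compounds for 16 hours before the ATP read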
TbMetRS inhib: T. brucei MetRS inhibitors, primary screen, biochemical, luminescence. methionyl-tRNA synthetase (Trypanosoma brucei brucei). purified T. brucei MetRS, ATP depletion, Kinase-Glo luminescence. inhibition, % at 11.9 µM. actives 0.4% (n = 360,000);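 active means inhibition above a per-plate cutoff of the control wells' mean inhibition plus 3 SD, cut at about 5.5% in these data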
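System: purified T. brucei MetRS enzyme / Detection: Kinase-Glo luciferase luminescence reporting remaining unconsumed ATP / Medium: HEPES buffer with MgCl2, KCl, DTT, spermine, BSA, pyrophosphatase / Replication: singlicate, one well per compound / Evaluation: percent inhibition relative to median high and low control wells / Schedule: 2 h aminoacylation at 25 °C after 15 min preincubation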
Numbers stand for hits; - = inactive; . = no result given; ! = repeats disagree. Shown are actives, neighbours in structure and some others; about 1.8% of the full set was active somewhere.

SMILES	SKN-1 block	PREPL inh	eLon inh	MT1-MMP act inh	iPSC survival up	TbMetRS inhib
c1ccc2c(c1)NC(c1ccncc1)n1c-2nc2ccccc21 (centres undefined)	34	-	-	-	-	-
C/C=C(\C)C(=O)OC1c2c(ccc3ccc(=O)oc23)OC(C)(C)C1OC(C)=O (centres undefined)	-	-	-	-	-	-
CN(CC(=O)Nc1nc2ccccc2s1)S(=O)(=O)c1ccc(Cl)cc1	36	-	-	-	-	-
CN1/C(=C\C(=O)COC(=O)CNC(=O)c2ccc3ccccc3c2)C(C)(C)c2ccccc21	40.3	-	-	-	-	-
Clc1ccc(OC2CCN(Cc3nc(CC4CC4)no3)CC2)cc1	-	-	-	-	-	-
CCCCCOC(=O)c1ccc(NC(=O)c2ccco2)cc1	70.7	-	-	-	-	-
O=C(Nc1ccc(-c2noc(CCc3ccccc3)n2)cc1)c1ccco1	43.8	-	-	-	-	-
CCc1ccc(NCc2nc(-c3ccccc3)no2)cc1	42	-	-	-	-	-
CN(C)C(CNC(=O)CCc1nc2cc(Cl)ccc2n(Cc2ccccc2)c1=O)c1ccccc1 (centres undefined)	57.2	-	-	-	-	-
CC(C)c1ccc(NC(=O)Nc2nc(C(N)c3ccccc3)cs2)cc1 (centres undefined)	-	.	-	-	-	-
O=C(Nc1ccc(CN2CCOCC2)cc1)c1cc2ccccc2o1	56	-	-	-	-	-
Oc1cc2c(c(Cl)c1O)CCNCC2c1ccccc1 (centres undefined)	42	-	-	-	-	-
c1cncc(C2Nc3ccccc3-c3nc4ccccc4n32)c1 (centres undefined)	-	-	-	-	-	-
COc1ccc(C2C(C(=O)c3cccs3)=C(O)C(=O)N2c2nnc(C)s2)cc1OC (centres undefined)	-	-	38	-	-	-
COC(=O)c1ccc(NC(=O)CN2CCC(NC(=O)c3ccccc3F)CC2)cc1	-	.	-	-	-	-
COc1nc(-c2ccccc2)ccc1-c1noc(-c2ccco2)n1	63	-	-	-	-	-
CCn1c(SCC(=O)Nc2ccc(NC(=O)c3cccs3)cc2)nnc1-c1cccnc1	35.1	-	-	-	-	-
O=C(NCc1cccc(Br)c1)C1CC(c2ccccc2[N+](=O)[O-])=NO1 (centres undefined)	-	-	-	-	-	-
CC12CCC(=O)N1C(C(=O)N1CCN(S(=O)(=O)c3cccc(Cl)c3)CC1)CS2 (centres undefined)	-	-	-	-	-	-
CCOc1ccccc1C(=O)NCC(=O)NNC(=O)CN(C)S(=O)(=O)c1ccc(Cl)cc1	-	-	-	-	-	-
COc1cc(C2NC(=O)NC(C)=C2C(=O)OC(C)C)ccc1OC(=O)c1ccco1 (centres undefined)	-	79	-	-	-	-
COC(=O)c1ccc(OC(=O)CCN2C(=O)C3CCCCC3C2=O)cc1 (centres undefined)	-	44	-	-	-	-
COC(=O)c1ccc(OC(=O)CCN2c3ccccc3Sc3ccccc32)cc1	-	-	-	-	-	-
CCOc1ccccc1N1CCN(Cc2ccco2)CC1	-	-	-	-	-	-
O=C(c1cc(COc2ccc(F)cc2Cl)on1)N1CCCCCC1	38.2	-	-	-	-	-
SMILES	SKN-1 block	PREPL inh	eLon inh	MT1-MMP act inh	iPSC survival up	TbMetRS inhib
COCCNC(=O)c1c[nH]c2ccc(S(=O)(=O)Nc3ccc(F)cc3F)cc2c1=O	-	-	-	-	-	-
O=C(c1cccc(Cl)c1)N(Cc1cccs1)C1CCS(=O)(=O)C1 (centres undefined)	35.6	-	-	-	-	-
CCS(=O)(=O)Nc1cccc(C2=NN(S(C)(=O)=O)C(c3cccs3)C2)c1 (centres undefined)	-	-	-	-	-	-
CCNC(=O)C1(C)CCCN1C(=O)c1ccc(C#N)cc1 (centres undefined)	63.3	.	-	-	-	-
COc1ccccc1C1NC(=O)NC(C)=C1C(=O)OC1CCCCC1 (centres undefined)	-	-	-	-	-	-
CCOCCn1c(=NC(=O)CSCC(=O)Nc2cc(C)on2)sc2cc(OC)ccc21	-	-	-	-	-	-
O=C(c1ccc(Cl)c(Cl)c1)N1CCC(=O)N([C@H](COCc2ccc(Cl)cc2)Cc2ccccc2)CC1	-	.	-	-	-	-
CCC(C(=O)Nc1cccc(S(=O)(=O)N(C)c2ccccc2)c1)c1ccccc1 (centres undefined)	40	-	-	-	-	-
CC/C(Cc1ccccc1)=N/NC(=O)CNC(=O)c1ccc(Cl)cc1Cl	-	.	-	-	-	-
CCC1(C)Cc2ccccc2-c2nc(NCCO)n(-c3ccccc3)c(=O)c21 (centres undefined)	-	-	-	-	-	-
COc1cc(C2C(C#N)=C(N)Oc3n[nH]c(C)c32)ccc1OC(=O)c1ccccc1 (centres undefined)	-	60.7	-	-	-	-
O=C(c1ccco1)N1CCN(c2ccc(Cl)cc2)CC1	-	-	-	-	-	-
CCC1(C)Cc2ccccc2-c2nc(NCCO)n(-c3ccc(C)cc3)c(=O)c21 (centres undefined)	38	-	-	-	-	-
CCC(=O)N1CCN(c2nc3ccc(Br)cc3s2)CC1	43	-	-	-	-	-
Cc1nn(CC(=O)NCCCc2ccccc2)c(=O)c2cc3occc3n12	-	-	-	.	-	-
CN(C)c1ncnc2c1ncn2[C@H]1CN(Cc2ccc(Cl)cc2)C[C@@H](CO)O1	-	.	-	-	-	-
COc1cc(C2C(C#N)=C(N)Oc3n[nH]c(C)c32)cc2c1OCO2 (centres undefined)	-	-	-	-	-	-
Cc1ccc(NC(=O)NCc2cccnc2)cc1	-	-	-	-	-	-
CC1CCCN(c2ccc([N+](=O)[O-])s2)C1 (centres undefined)	-	.	-	-	-	-
Cc1c(C(=O)NCc2ccccc2C(F)(F)F)sc(=O)n1Cc1ccc2ccccc2c1	-	.	-	-	20	-
Nc1c(C(=O)Nc2ccc(F)cc2)sc2nc(-c3ccco3)ccc12	44.8	-	-	-	-	-
CN(C)S(=O)(=O)c1cccc(NC(=O)C(c2ccccc2)c2ccccc2)c1	-	-	-	-	-	-
COc1cc(CN2CCC(C(=O)N3CCCC(C)C3)CC2)cc(Br)c1O (centres undefined)	-	-	-	-	-	-
COc1cccc(C2CC(=O)N3CN(c4cccc(Cl)c4C)CSC3=C2C#N)c1OC (centres undefined)	-	-	-	-	27.1	-
CCN1CCN(C(CNS(=O)(=O)c2ccc(F)cc2)c2cccnc2)CC1 (centres undefined)	-	-	-	-	-	-
